{"source": "ChEMBL document CHEMBL4011654", "about": "“Mitochondria-Targeted Lupane Triterpenoid Derivatives and Their Selective Apoptosis-Inducing Anticancer Mechanisms” (J Med Chem, 2017)", "key": {"A549": {"test_system": "A549", "assay": "Cytotoxicity against human A549 cells assessed as cell growth inhibition after 48 hrs by MTT assay", "assay_type": "functional, cell-based", "conditions": "A549, 48 h", "procedure,_shortened": "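Adherent cells seeded at 5000/well, left 16−24 h, then exposed 48 h at 37 °C, 5% CO2 in RPMI with 10% FBS. Medium refreshed, MTT added for 4 h at 37 °C, medium removed, formazan dissolved in DMSO, OD570 read. IC50 taken as concentration inhibiting growth by 50%; triplicate.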"}, "K562 [1]": {"test_system": "K562", "assay": "Induction of apoptosis in human K562 cells assessed as increase in cytosolic cytochrome c level up to 4 uM after 48 hrs by Western blot analysis", "assay_type": "functional, cell-based", "procedure,_shortened": "(§1)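 K562 treated 48 h, then lysed on ice for 30 min; cytosolic and mitochondrial fractions isolated by kit where needed, protein measured by BCA. 60 μg/lane run on SDS-PAGE, transferred to PVDF, blocked in 5% milk/TBST for 4 h. Probed for cytochrome c, caspase-9, caspase-3 (total/cleaved), PARP; alkaline phosphatase secondary.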"}, "K562 [2]": {"test_system": "K562", "assay": "Induction of apoptosis in human K562 cells assessed as viable cells at 0.4 uM after 48 hrs by Annexin V-FITC/propidium iodide-staining based flow cytometric analysis (reference value: 95.75 to 96.56%)", "assay_type": "functional", "conditions": "K562, 48 h, read-out: Activity", "procedure,_shortened": "(§2)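 K562 seeded at 4 × 10^5 cells/well, 12 h, then exposed 48 h. Cells washed in ice-cold PBS, suspended in binding buffer, stained with annexin V-FITC and PI for 15 min at room temperature in the dark, and read by flow cytometry within 1 h. Cells counted as early/late apoptotic as % of total; n = 3.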"}, "K562 [3]": {"test_system": "K562", "assay": "Antitumor activity against CM-Dil-labeled human K562 cells xenografted in wild-type zebrafish embryos assessed as tumor growth inhibition at 1 to 10 ug/ml measured after 48 hrs by confocal microscopic analysis", "assay_type": "functional, cell-based", "procedure,_shortened": "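K562 cells labelled with CM-Dil, suspended in FBS-free medium at (1 × 107)/mL and microinjected into wild-type zebrafish embryos kept at 28 °C in embryonic medium. After 4 h, embryos with the same injection spot were pooled at 15−20 per well and exposed to compound; Taxol served as positive control. At 48 h, confocal imaging gave fluorescent area (migration) and fluorescence intensity (cell number); n = 15.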"}, "K562 [4]": {"test_system": "K562", "assay": "Induction of mitochondrial membrane depolarization in human K562 cells assessed as cells with intact mitochondrial membrane potential at 4 uM after 48 hrs by JC-1 staining based flow cytometric analysis (reference value: 97.63 to 97.67%)", "assay_type": "functional"}, "K562 [5]": {"test_system": "K562", "assay": "Induction of apoptosis in human K562 cells assessed as late apoptotic cells at 0.4 uM after 48 hrs by Annexin V-FITC/propidium iodide-staining based flow cytometric analysis (reference value: 2.25 to 2.67%)", "assay_type": "functional", "procedure,_shortened": "as §2"}, "HL-60": {"test_system": "HL-60", "assay": "Cytotoxicity against human HL60 cells assessed as cell growth inhibition after 48 hrs by MTT assay", "assay_type": "functional, cell-based", "conditions": "HL-60, 48 h", "procedure,_shortened": "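Suspension cells seeded at 5000/well (HL-60 in IMDM, K562 in RPMI, both with 10% FBS) and treated. MTT then added for 4 h at 37 °C; plates centrifuged at 3000 rpm for 30 min, medium removed, DMSO added, OD570 read. IC50 taken as concentration giving 50% growth inhibition; triplicate.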"}, "K562 [6]": {"test_system": "K562", "assay": "Induction of apoptosis in human K562 cells assessed as caspase-3 activation at 4 uM after 48 hrs by Western blot analysis relative to control", "assay_type": "functional", "procedure,_shortened": "as §1"}, "K562 [7]": {"test_system": "K562", "assay": "Induction of ROS generation in human K562 cells at 0.5 uM after 48 hrs by DCFH-DA probe based flow cytometric analysis relative to control", "assay_type": "functional", "procedure,_shortened": "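K562 seeded at 4 × 10^5 cells/well, 12 h, then treated 48 h. Washed cells loaded with DCFH-DA in FBS-free medium at 37 °C for 30 min, rinsed, read by flow cytometry. ROSup was the positive control; mean ± SD, n = 3.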"}, "K562 [8]": {"test_system": "K562", "assay": "Induction of apoptosis in human K562 cells assessed as necrotic cells at 1.2 uM after 48 hrs by Annexin V-FITC/propidium iodide-staining based flow cytometric analysis (reference value: 0.13 to 0.27%)", "assay_type": "functional", "procedure,_shortened": "as §2"}, "[9]": {"assay": "Drug uptake in mitochondria of human K562 cells at 10 uM after 4 hrs by RP-HPLC analysis relative to betulin", "assay_type": "ADME", "procedure,_shortened": "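K562 exposed to 10 μM compound or betulin for 4 h, washed, mitochondria isolated by kit, pellet extracted twice with dichloromethane/methanol (2:1). Residue assayed by RP-HPLC on C18: betulin in 100% acetonitrile, detection 220 nm; conjugate in 80% acetonitrile with 0.1% formic acid, detection 267 nm. Amounts normalised to protein; n = 3.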"}}, "note": "Active and inactive are the calls of the source. The calls are words filed in the database; no cut-off is given here."}
{"smiles": "C=C(C)[C@@H]1CC[C@]2(COC(=O)CCCC[P+](c3ccccc3)(c3ccccc3)c3ccccc3)CC[C@]3(C)[C@H](CC[C@@H]4[C@@]5(C)CC[C@H](O)C(C)(C)[C@@H]5CC[C@]43C)[C@@H]12.[Br-]", "values": [{"measurement": "IC50", "setting": "A549", "value": 610, "unit": "nM"}, {"measurement": "Activity", "setting": "K562 [1]", "value": "Active"}, {"measurement": "viability at 0.4 µM", "setting": "K562 [2]", "value": 88.1, "unit": "%"}, {"measurement": "TGI", "setting": "K562 [3]", "value": "Active"}, {"measurement": "Activity", "setting": "K562 [4]", "value": 38.18, "unit": "%"}, {"measurement": "Activity", "setting": "K562 [5]", "value": 4.67, "unit": "%"}, {"measurement": "IC50", "setting": "HL-60", "value": 600, "unit": "nM"}, {"measurement": "fold change (FC)", "setting": "K562 [6]", "value": 2.1}, {"measurement": "Activity", "setting": "K562 [7]", "value": 50, "unit": "%"}, {"measurement": "Activity", "setting": "K562 [8]", "value": 4.41, "unit": "%"}, {"measurement": "fold change (FC)", "setting": "[9]", "value": 3.4}]}
